Assay results gathered from unrelated publications.

SMILES	target or system	test	system	conditions	quantity	value
COc1cccc(Oc2ccccc2NC(=O)CNC(=O)c2cccc3ccccc23)c1	HL-60	cell growth or viability		48 h	GI50	0.0813 µM
CC1CCN(CCCN2/C(=C/c3cc[n+](C)c4ccccc34)Sc3ccccc32)CC1.[I-]	Enterobacter cloacae	microbial growth, broth dilution	ATCCBAA1143		MIC	> 64 µg/mL
CN1C[C@H](C(=O)N[C@]2(C)O[C@@]3(O)[C@@H]4CCCN4C(=O)[C@H](Cc4ccccc4)N3C2=O)C=C2c3cccc4[nH]cc(c34)C[C@H]21	NCI-H1299	cell growth or viability, MTT		72 h	EC50	~25 µM
CCCCCOc1ccc(-c2cc(-c3ccc(C(=O)N[C@H]4C[C@@H](O)[C@@H](O)NC(=O)[C@@H]5[C@@H](O)[C@@H](C)CN5C(=O)[C@H]([C@H](O)CC(N)=O)NC(=O)[C@H]([C@H](O)[C@@H](O)c5ccc(O)c(OS(=O)(=O)O)c5)NC(=O)[C@@H]5C[C@@H](O)CN5C(=O)[C@H]([C@@H](C)O)NC4=O)cc3)no2)cc1	Candida dubliniensis	biofilm formation		16 µg/mL	inhibition	42%
Nc1cc(Br)c(Br)cc1N	ME-180	cell growth or viability		72 h	IC50	75 µM
CN[C@H](CC(C)C)C(=O)N[C@H]1C(=O)N[C@@H](CC(N)=O)C(=O)N[C@H]2C(=O)N[C@H]3C(=O)N[C@H](C(=O)N[C@H](C(=O)O)c4cc(O)cc(O)c4-c4cc3ccc4O)[C@H](O)c3ccc(c(Cl)c3)Oc3cc2cc(c3O[C@@H]2O[C@H](CO)[C@@H](O)[C@H](O)[C@H]2O[C@H]2C[C@](C)(N)[C@H](O)[C@H](C)O2)Oc2ccc(cc2Cl)[C@H]1O	Enterobacter cloacae	microbial growth, broth dilution	ATCCBAA1143		MIC	> 64 µg/mL
Nc1cc(Cl)c(Cl)cc1N	ME-180	cell growth or viability		72 h	IC50	100 µM
CO[C@H]1/C=C/O[C@@]2(C)Oc3c(C)c(O)c4c(O)c(c(/C=N/N5CCN(C)CC5)c(O)c4c3C2=O)NC(=O)/C(C)=C\C=C\[C@H](C)[C@H](O)[C@@H](C)[C@@H](O)[C@@H](C)[C@H](OC(C)=O)[C@@H]1C	Vero	cell growth or viability		18 h	IC50	120 µg/mL
